The full list was thinned out, with hits kept by preference.
H9c2 protect – protects H9c2 cardiomyocytes from peroxide injury. H2O2 injury protection, ATPLite, 2 h. protection from H2O2 cell death, % at 20 µM. actives 0.63% (n = 360,000);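 active = compounds giving at least 50% protection of heart cells from peroxide-induced death in the single-dose screen, raw or plate-pattern-corrected value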;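 note: 0% = DMSO wells with peroxide and 100% = DMSO wells without peroxide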
CHOP UPR activ – activators of apoptotic arm of unfolded protein response (CHOP); AID 449763; activation, % at 10 µM; actives 0.34% (n = 330,000); CHO-CHOP luciferase reporter, UPR activation, luminescence; percent of tunicamycin response over DMSO baseline;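 active = at 10 µM dose, activation of 40% or more, normalized to positive control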;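 note: 100% = tunicamycin at 10 µg/mL and 0% = DMSO alone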
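assay system = CHO CHOP reporter cells | amount = 500 CHO-CHOP cells per well | buffer or medium = F12 with 10% FBS | incubation = 16-18 h cell attachment, then 6 h compound exposure, 37 °C | detection = luminescence read with Steady-Glo | read-out = percent activation relative to tunicamycin control | controls = tunicamycin high control, DMSO low control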
CHOP inhibitor – inhibitors of CHOP induction in ER stress response. actives 3.8% (n = 220,000). CHO-K1 CHOP-promoter luciferase, tunicamycin-induced, 15-18 h. inhibition, % at 10 µM;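 active = compounds that reduced the stress-induced luciferase reporter signal by more than about 70% of percent inhibition, limit read from the data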;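 note: 0% = tunicamycin plus vehicle and 100% = wells without tunicamycin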
XBP1 UPR activ – adaptive UPR (XBP1) activation; CHO-XBP1 luciferase reporter, IRE1-XBP1 UPR activation, luminescence; percent of tunicamycin response, DMSO as zero; activation, % at 20 µM; AID 463104; actives 0.33% (n = 330,000);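 active = versus positive control, 20 µM dose yields 30% or more activation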;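 note: 100% = tunicamycin at 10 µg/mL and 0% = DMSO only wells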
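assay system = CHO-XBP1 luciferase reporter cells | amount = 1000 cells/well | buffer or medium = F12 plus 10% FBS | compound dosing = single point, 20 µM final compound, 1% DMSO | incubation = 16-18 h cell attachment at 37 °C, then 6 h compound exposure | detection = Steady-Glo luminescence read | controls = tunicamycin 10 µg/mL and vehicle-only wells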
hiPSC survival – increases survival of single human iPS cells; actives 0.044% (n = 360,000); hiPSC single-cell survival, ATPlite luminescence; 100% = ROCK inhibitor wells, 0% = DMSO; AID 602274; survival enhancement, % at 20 µM; in the data active = survival enhancement above about 18%;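 note: cells exposed to compounds for 16 hours before the ATP read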
Starred values were filed as active, the others as inactive; . = no result shown.

SMILES	H9c2 protect	CHOP UPR activ	CHOP inhibitor	XBP1 UPR activ	hiPSC survival
CCC(Oc1ccccc1)C(=O)Nc1ccccc1C(=O)N1CCCCC1 (stereo not given)	50.3*	2.0	.	-5.4	0.0
C=CCN=C1NN=C(c2ccc3c(c2)OCCO3)CS1	-17.2	-9.4	70.6*	-8.8	-4.1
c1ccc(CC2CCN(Cc3nc(-c4ccccc4)no3)CC2)cc1	-6.0	0.3	91.9*	-3.4	-0.4
C=CCNC(=O)c1cnc(-c2ccccc2)nc1-c1ccccc1	1.6	-0.8	.	1.2	-0.2
C=CCc1ccccc1OCC(O)CN1CCN(CCN2C(=O)c3cccc4cccc(c34)C2=O)CC1 (stereo not given)	2.7	1.9	86.0*	-1.3	-0.5
Cc1ccccc1C(=O)NNC(=O)C1CCN(C(=O)Nc2ccccc2)CC1	0.5	1.3	.	-0.6	-0.3
Cc1c(C(=O)NC2CC(C)(C)NC(C)(C)C2)oc2c(Cl)cccc12	4.5	.	.	.	-2.0
CCc1c(C)nc2cc(-c3cc(OC)cc(OC)c3)nn2c1N1CCN(CCN2CCOCC2)CC1	91.1*	-0.9	25.4	1.9	1.6
O=C(NC(NC(=S)Nc1cccc(C(=O)O)c1)C(Cl)(Cl)Cl)OCc1ccccc1 (stereo not given)	-0.3	1.2	-4.7	-2.6	5.3
O=C(N/N=C1\CC(c2ccccc2)Oc2ccccc21)c1ccc(O)cc1 (stereo not given)	10.9	2.3	.	3.7	0.3
CCCCNC(=O)c1cn(-c2ccc(OCC)cc2)c(=O)c2cc(OC)c(OC)cc12	65.4*	-2.6	-14.1	-2.3	-2.7
CC(C)C[C@H]1CN(CCCC[C@@H]2CNC(=O)C(=O)N2CCc2ccccc2)C(=O)C(=O)N1CCc1ccccc1	.	.	.	.	0.0
CCCS(=O)(=O)NC(=O)C1(C)CCN(C(=O)c2cc(C(C)(C)C)nn2C)C1 (stereo not given)	-6.3	.	.	.	3.3
CC(=NNC(=O)COc1cccc(C)c1)c1cccnc1	5.6	-1.5	.	-1.1	-0.1
O=C(N/C=N/OCc1ccc(Cl)cc1Cl)NOCc1ncc(C(F)(F)F)cc1Cl	-12.2	3.4	95.5*	-0.6	-6.5
Cc1ccc(S(=O)(=O)NNC2CC(=O)N(c3ccc(Br)cc3)C2=O)cc1 (stereo not given)	2.1	-1.7	73.2*	-0.2	-0.8
CCOC(=O)c1cnc(-n2nc(C)cc2C)nc1Nc1ccc(C)cc1	14.2	.	-15.2	.	2.4
CC1CCCN(S(=O)(=O)c2cc(C(=O)NCCc3ccc(S(N)(=O)=O)cc3)ccc2Cl)C1 (stereo not given)	-6.1	.	.	.	0.6
CCOc1cccc2cc(-c3cn4cc(C)ccc4n3)c(=O)oc12	-31.8	-0.9	82.8*	1.2	-6.4
O=C1OC(C(Cl)(Cl)Cl)Nc2ccccc21 (stereo not given)	1.2	.	.	.	0.6
O=C(CNc1ccc(F)cc1)N/N=C1\CCCc2ccccc21	-10.6	-2.1	70.5*	-3.5	-0.6
O=C(NCc1ccco1)c1cnn2c(C(F)(F)F)cc(-c3cccs3)nc12	64.6*	0.8	-22.9	0.1	1.3
CCC(=O)N(CCC(c1ccc(C)cc1)c1ccco1)Cc1ccco1 (stereo not given)	-6.8	-0.1	-25.1	-1.2	0.6
Cc1nc(NC(=O)/C=C/c2ccco2)sc1C	-0.6	4.0	-31.0	2.0	-0.7
Oc1c(C(c2ccco2)N2CCN(C(c3ccccc3)c3ccccc3)CC2)sc2ncnn12 (stereo not given)	-12.6	3.4	95.4*	-3.2	1.5
SMILES	H9c2 protect	CHOP UPR activ	CHOP inhibitor	XBP1 UPR activ	hiPSC survival
Cc1cc(C(=O)OCC(=O)Nc2nc(-c3ccccc3)cs2)c(C)o1	-19.3	0.4	94.3*	-0.6	-1.0
O=C(NNc1c2ccccc2nc2ccccc12)c1cccc(O)c1	51.2*	0.4	17.0	0.3	1.6
CC1(C)CCC=[N+]1[O-]	.	.	1.4	.	.
O=C1c2[nH]nc(-c3ccccc3O)c2C(c2ccc(F)cc2)N1Cc1ccco1 (stereo not given)	-21.1	1.2	81.6*	3.6	-0.2
O=Cc1c[nH]c2ccc(S(=O)(=O)N3CCCCC3)cc12	2.8	.	.	.	2.7
Cc1ccc2nc(-c3cccc(NS(C)(=O)=O)c3)cc(-c3ccccc3)c2c1	13.0	0.9	85.0*	-0.1	0.4
CCCCCCc1cc2cc(S(=O)(=O)c3ccc(F)cc3)c(=O)oc2cc1O	-14.5	-1.8	94.4*	-4.2	-0.6
N#Cc1cccc2c1-c1ccccc1/C2=N/NC(N)=S	16.3	7.0	.	3.8	-0.4
C[C@@H]1CN([C@H](C)CO)C(=O)CCCn2nncc2CO[C@H]1CN(C)S(=O)(=O)c1ccc(C#N)cc1	13.3	.	.	.	0.3
CC(C/C=N/NC(=O)COc1cc(Cl)ccc1Cl)c1ccccc1 (stereo not given)	-6.6	0.7	79.3*	-2.0	2.8
NC(COCc1ccccc1)c1csc(Nc2ccc(C(=O)c3ccccc3)cc2)n1 (stereo not given)	-11.2	.	.	.	-4.2
Cc1cccc(C)c1-n1nnnc1C1(C)CCC(=O)N1CCCN1CCOCC1 (stereo not given)	.	.	.	.	1.7
CN(C1=NS(=O)(=O)N=C(N(C)c2ccccc2)O1)c1ccccc1	9.4	.	.	.	-3.3
O=C(Cc1cccc(NC(=O)C2CCCN(C(=O)CCc3ccccc3)C2)c1)Nc1cccc(C(=O)N2CCCCC2)c1 (stereo not given)	-13.8	.	.	.	0.1
CC(C)NC(=O)N(C)C[C@H]1Oc2c(NC(=O)C3CC3)cccc2C(=O)N([C@H](C)CO)C[C@@H]1C	-6.4	-1.8	.	-4.5	2.4
Cc1cc(NC(=O)CCCN2C(=O)/C(=C\c3cccs3)SC2=S)no1	2.0	1.4	70.5*	5.1	-1.7
CCCCn1c(O)c2n(c1=O)Cc1ccccc1N=C2c1ccc(C)cc1	3.6	.	.	.	1.3
COc1ccc(CNC(=O)c2ccc(N3CCOCC3)c([N+](=O)[O-])c2)cc1	3.0	3.7	13.4	-0.1	1.0
CC(=O)Nc1ccc(S(=O)(=O)NCCC(=O)NCC2COc3ccccc3O2)cc1 (stereo not given)	1.6	-1.2	.	-1.8	0.0
Cc1nn(-c2ccccc2)c(N2CCCC2)c1/C=N/n1cnc2scc(-c3ccccc3)c2c1=O	61.5*	5.5	33.5	-1.3	-0.5
CC(C)(C)OC(=O)CNC(=O)c1[nH]cnc1C(=O)NC(c1ccccc1)c1ccccc1	59.4*	-2.1	.	0.0	-0.9
CCOC(=O)C(C)Oc1ccc(C2NC(=O)NC(C)=C2C(C)=O)cc1Br (stereo not given)	55.2*	-1.8	3.8	-4.7	-0.7
COc1ccccc1N=Cc1c(C)c(C#N)c2[nH]c3ccccc3n2c1=O	7.5	2.7	84.3*	-1.4	-0.4
